Source: PubChem (several laboratories)
Compounds with a hit are over-represented: about 5.7% of the library has one in this group of screens.
Calb FLC: C. albicans growth inhibition with fluconazole, primary screen, CaCi-2 strain, Alamar Blue fluorescence; C. albicans CaCi-2 (fluconazole-resistant clinical isolate) + fluconazole, 48 h; growth inhibition, % (test concentration not listed); actives 0.57% (n = 300,000); AID 1979, 2009;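 active means growth inhibition above about 58% in most replicates, limit read from the data, passing the limit was not always enough; inconclusive means exactly half the replicates above a set limit; inactive means most replicates below a set limit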;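 further: all wells also contain fluconazole at 8 µg/ml as a sub-toxic cotreatment; 0% = median of DMSO wells and 100% = median of geldanamycin control wells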
SKKanGAS inh: S. pyogenes SKKanGAS growth inhibitors in kanamycin, primary screen, streptokinase expression inhibitor project, SKKanGAS strain, BacTiter-Glo luminescence | 6 h | inhibition, % at 7.5 µM | actives 1.3% (n = 300,000);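 active means mean replicate score, as percent of positive control median, at least 50; inconclusive means mean below 50 but one replicate at or above 50; inactive means mean and every replicate below 50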;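 further: strain carries kanamycin resistance gene driven by streptokinase promoter and grows in 40 µg/ml kanamycin; loss of luminescence reflects streptokinase promoter inhibition or plain growth inhibition; 0% = median of DMSO wells and 100% = positive control at its reference dose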
CSC inhib: cancer stem cell viability inhibitors, primary screen, luminescence; AID 2717, 2010; actives 1.1% (n = 300,000); inhibition, % at 7.5 µM; cancer stem cell-like cells viability; in the data active means inhibition above about 75%; inconclusive means no clear call, values can overlap the other calls; tested in HMLE shEcad cells
Beta apoptosis: inhibitors of cytokine-induced beta cell apoptosis, primary screen, luminescence. INS-1E cytokine-induced death, ATP luminescence, 48 h; percent of positive-control rescue, neutral wells zero. protection from apoptosis, % (concentration not given with the values). actives 0.8% (n = 300,000). AID 435005, 2010;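 active means Every replicate reaches about 75%, or at least half do and their mean reaches it too, limit read from the data; inconclusive means At least half of replicates reach the limit but their mean does not; inactive means Under half of replicates reach the limit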;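 further: 0% = cytokine-treated negative control wells and 100% = positive control rescue; higher means more ATP so stronger rescue from cytokine killing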
Mdm2 MdmX PPI: inhibitors of human Mdm2-MdmX association, primary screen, cell-based, luminescence, split luciferase, SaOS-2, uHTS; SaOS-2 split-luciferase Mdm2/MdmX complementation; inhibition, % at 8 µM; actives 3% (n = 330,000); AID 485346, 2010;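 active means inhibition of at least 50% at 8 µM in the primary screen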
T cruzi repl: inhibitors of intracellular T. cruzi growth, primary screen, luminescence, NIH3T3 host cells; T. cruzi beta-gal in NIH3T3, 90 h; inhibition, % (no concentration beside the values); actives 1.4% (n = 300,000);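 active means mean inhibition across valid replicates above about 55%, limit read from the data; inconclusive means mean below that limit but half or more replicates reach it; inactive means mean below it, under half of replicates reach it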;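 further: signal also drops with host cell toxicity which is not excluded here; 0% = plate median of DMSO wells and 100% = zero luminescence signal; higher percent means less beta-gal luminescence so fewer parasites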
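compound dosing = single 50 nL compound addition per well in DMSO | material = NIH/3T3 host cells with β-galactosidase reporter T. cruzi | input = 5,000 host fibroblasts per well | timing = ≥90 h infection period, 3 h prior cell attachment | read-out basis = percent inhibition of parasite-derived β-gal signal | detection = GalScreen β-gal luminescence, detergent lysis, 60 min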
Mdm2 MdmX conf: Mdm2-MdmX complex disruptors, retested hits, confirmation, luminescence, single concentration; actives 55% (n = 10,000); shares compounds with Mdm2 MdmX PPI; Mdm2-MdmX binding, luminescent assay; AID 489028, 2010; inhibition, % at 8 µM; in the data active means inhibition above about 40%
Full FLuc ctr: full-length luciferase signal inhibition, confirmation, counter-screen for Mdm2/MdmX interaction inhibitor project, cell-based, single concentration, SaOS-2 | inhibition, % at 8 µM | SaOS-2 full-length luciferase counterscreen, luminescence | actives 77% (n = 6,200) | shares compounds with Mdm2 MdmX PPI;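 active means mean inhibition at 8 µM reaching about 37%, which flags the compound as non-specific, limit read from the data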;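 further: p53-null SaOS-2 cells with luciferase driven by a doxycycline-inducible promoter; compound on cells about two nights before reading with doxycycline added after day one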
* = called active by the depositor; ? = inconclusive; . = no result shown.

SMILES	Calb FLC	SKKanGAS inh	CSC inhib	Beta apoptosis	Mdm2 MdmX PPI	T cruzi repl	Mdm2 MdmX conf	Full FLuc ctr
CCOC(=O)c1c(NC(=O)c2c(-c3ccccc3)noc2C)sc(C)c1-c1ccccc1	8	2	40	6	100*	63*	93*	51*
O=C(NCc1nnc2c(C(F)(F)F)cc(Cl)cn12)c1ccc2c(c1)OCO2	.	-1	-4	-1	11	2	.	.
C#CCOCCOCCOCCNc1nc(N2CCOCC2)nc(N2CCN(C(=O)[C@H](CO)n3cc([C@@H](N)C(C)C)nn3)CC2)n1	.	.	-2	-2	-4	.	.	.
O=C(N/N=C/c1ccc([N+](=O)[O-])s1)c1cccc(Br)c1	23	3	16	60	77*	93*	68*	38*
O=C(Nc1ccc2oc(-c3ccncc3)nc2c1)c1ccc([N+](=O)[O-])o1	3	6	.	47	56*	16	44*	45*
O=C(CCCN1C(=O)/C(=C/c2cccc(Br)c2)SC1=S)N1CCOCC1	0	0	-2	-4	61*	-1	21	.
O=C1NC[C@H](Cc2ccc(O)cc2)N(CC2CCCCC2)C1=O	10	1	-11	6	20	-2	.	.
CCc1nc(Nc2ccc(O)cc2)c2oc3ccccc3c2n1	18	24	21	6	51*	-10	2	.
O=[N+]([O-])c1cc(CN2CCN(c3ccccc3)CC2)c(O)c2ncccc12	100*	?	-5	95*	75*	58*	79*	42*
CC1=NN(C(N)=S)C(=O)C1N=Nc1ccc(C)cc1C (stereo not drawn)	24	4	-14	34	-117	38	.	.
Cc1cccc(C)c1NC(=O)CN1C(=O)S/C(=C\c2cccn2C)C1=O	-3	-16	-11	-9	80*	-4	2	.
O=C(Cc1ccccc1Cl)Nc1cccc(S(=O)(=O)N2CCCCCC2)c1	.	.	35	-4	14	.	.	.
CCOC(=O)C1CCN(CC(O)COc2ccc(S(=O)(=O)N3CCCC3)cc2[N+](=O)[O-])CC1 (stereo not drawn)	.	.	.	.	6	.	.	.
CN[C@H]1CCc2cc(OC)c(OC)c(OC)c2-c2ccc(N(C)CC(OC)OC)c(=O)cc21	1	0	80*	10	71*	17	49*	66*
O=C(O)c1ccc(Cl)c(S(=O)(=O)N(Cc2ccccc2)c2ccc(Cl)cc2)c1	14	19	66	-3	-26	-13	.	.
O=c1c([N+](=O)[O-])cccn1Cc1cccc(Br)c1	-1	8	-14	1	15	34	.	.
CCOC(=O)c1c(NC(C)=O)sc2c(OCC(O)CN(CC)CC)c(Br)ccc12 (stereo not drawn)	-10	0	25	27	85*	48	28	.
Cn1c(=O)[nH]c(=O)c2c1nc(N1CCN(c3ccccc3)CC1)n2CCSc1ncccn1	4	-6	.	-7	54*	-1	24	.
Cc1cc2nc(C3CCCN(C(=S)Nc4ccccc4)C3)[nH]c2cc1C (stereo not drawn)	3	5	-9	10	51*	27	-13	.
COc1ccc(NC(=S)NC(NC(=O)c2cccc(Cl)c2)C(Cl)(Cl)Cl)c([N+](=O)[O-])c1 (stereo not drawn)	6	42	.	.	87*	73*	72*	57*
COc1cccc(/C=C/c2ccc3cccc(O)c3n2)c1	3	98*	41	50	62*	?	-143	.
COc1ccc2ccccc2c1/C=N/NC(=O)c1cccc(C)c1	-7	-5	-4	0	4	-27	.	.
COc1cccc(CN(C)C(=O)c2cc(S(=O)(=O)N3CCCC3)ccc2C)c1OC	.	.	4	-3	22	.	.	.
NC(=O)C1CN(C(=O)c2cccc(S(=O)(=O)N3CCc4ccccc43)c2)c2ccccc2O1 (stereo not drawn)	.	.	1	-8	21	.	.	.
O=C(CCC(=O)Nc1nnc(C2CCCCC2)s1)Nc1ccc(F)cc1	-2	3	1	-4	0	-6	.	.
SMILES	Calb FLC	SKKanGAS inh	CSC inhib	Beta apoptosis	Mdm2 MdmX PPI	T cruzi repl	Mdm2 MdmX conf	Full FLuc ctr
COc1ccc(CCNC(=O)C2CCCN2S(=O)(=O)c2cccc3nsnc23)cc1OC (stereo not drawn)	6	-14	-16	2	8	-8	.	.
CCOC(=O)C(=CNc1nc(-c2ccccc2)c(C(=O)Nc2ccc(-c3ccccc3)cc2)s1)C(=O)OCC	3	-3	6	.	71*	-11	15	.
Cc1ccc(NC(=O)Cn2ncc(Cl)c(Cl)c2=O)cc1S(=O)(=O)N1CCCCC1	.	.	.	-1	100*	.	85*	54*
O=C(COC(=O)c1cc[n+]([O-])cc1)Nc1cccc(Br)c1	.	.	.	.	4	.	.	.
CCc1ccc(CCC(=O)Nc2ncc(Cc3ccccc3Cl)s2)o1	26	-13	82*	10	66*	-7	51*	80*
COc1ccccc1Cc1nnc(NC(=O)C2CCN(C(=O)c3ccco3)CC2)s1	-9	-10	13	-1	16	3	.	.
CCOc1ccccc1NC(=O)c1cc(-c2cc(OC)c(OC)c(OC)c2)nc2ccccc12	-5	27	-9	9	55*	36	30	.
Cc1ccc(OCC(=O)Nc2ccc(C)c(F)c2)c([N+](=O)[O-])n1	.	.	.	.	-102	.	.	.
CC(=O)N/C(=C\c1ccccc1)C(=O)OCC(=O)Nc1cc(S(=O)(=O)N(C)C)ccc1C	-2	16	-11	-2	34	-9	.	.
Cc1ccc(C(=O)COC(=O)CCNS(=O)(=O)c2ccccc2F)cc1	.	.	0	-10	-3	.	.	.
COc1ccc(C(=O)N/N=C(\Cc2ncc[nH]2)c2ccccc2)cc1	98*	1	41	56	54*	66*	42*	26
Cc1ccc(C#CC[N+]2(CC#Cc3ccc(C)cc3)CCCCC2)cc1	-1	-1	16	113*	55*	74*	50*	52*
O=C(CC12CC3CC(CC(C3)C1)C2)NC(=S)NCc1ccco1	-22	35	45	12	64*	56*	28	.
COc1ccc(S(=O)(=O)N2CCOC23CCN(S(=O)(=O)c2cc(F)ccc2F)CC3)cc1	-3	-3	8	-3	27	9	.	.
O=C(/C=C/c1cccc([N+](=O)[O-])c1)c1cccs1	-7	3	37	1	74*	-3	57*	74*
